These results are taken from ChEMBL document CHEMBL2346620, “Design, synthesis and antithrombotic evaluation of novel dabigatran prodrugs containing methyl ferulate” (Bioorg Med Chem Lett, 2013).

Active and inactive are the calls of the source. The rule behind the calls is not given here.

A word on the IC50: it is the midpoint of a concentration-inhibition curve. Low values mean inhibition by little substance, high ones a need for much substance. In general, ED50 refers to the midpoint of the dose-response relation. One may read the Ki as a dissociation constant, usually derived from enzyme kinetics or from competition with a known ligand. A low value points to higher affinity.

In assay [1] the test system is Platelet. As to the kind of experiment: Inhibition of thrombin-induced rabbit platelet aggregation compound pre-incubated in rabbit liver microsomal suspension. The following applies: Oryctolagus cuniculus. Format: functional, microsomes, Microsome. In a few lines: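 Each compound was first incubated in rabbit liver microsomal suspension, then tested in rabbit platelet aggregation induced by thrombin. IC50 is the concentration giving half-maximal inhibition of aggregation. Mean ± SD of six independent experiments.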
(In general: Microsomes from liver hold many membrane-bound enzymes, among them those of drug oxidation.)

In assay [2] the test system is Rattus norvegicus. As to the kind of experiment: Antithrombotic activity in intragastrically dosed rat venous thrombosis model. Format: functional. The following applies: po. In a few lines: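 Reyers rat venous thrombosis model with intragastric dosing over 0.1–20 mg/kg, and a vehicle-treated control group. Read-out is dry clot weight. Eight animals per group, mean ± SD. ED50 is taken from the dose–response curve of clot weight against log dose (μmol/kg).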

Assay [3] concerns the target Prothrombin (Homo sapiens, UniProt P00734). As to the kind of experiment: Binding affinity to human thrombin.
In assay [4] the test system is Platelet. As to the kind of experiment: Inhibition of ADP-induced rabbit platelet aggregation compound pre-incubated in rabbit liver microsomal suspension. Format: functional, microsomes. Particulars: Oryctolagus cuniculus. The method, boiled down:
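Before the in vitro assay, prodrugs were incubated in rabbit liver microsomal suspension. Rabbit platelet aggregation was then induced with ADP. IC50 is the drug concentration giving half-maximal inhibition of aggregation. Mean ± SD from six independent experiments.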

Consider `CCCCCOC(=O)/N=C(/N)c1ccc(NCc2nc3cc(C(=O)N(CCC(=O)Oc4ccc(/C=C/C(=O)OC)cc4OC)c4ccccn4)ccc3n2C)cc1`, for which the IC50 in assay [1] amounted to 0.206 µM. As to `COC(=O)/C=C/c1ccc(OC(=O)CCN(C(=O)c2ccc3c(c2)nc(CNc2ccc(/C(N)=N\C(=O)OC(C)C)cc2)n3C)c2ccccn2)c(OC)c1`, it took 0.784 µM to reach half-maximal inhibition in assay [1] (IC50).

Consider `CCCCCCOC(=O)NC(=N)c1ccc(NCc2nc3cc(C(=O)N(CCC(=O)OCC)c4ccccn4)ccc3n2C)cc1` [DABIGATRAN ETEXILATE], for which the ED50 in assay [2] turned out to be 7.8 µmol/kg. Moreover, in assay [3], the Ki came out at 0.0045 µM. In addition, the inhibition entry in assay [4] (Microsome) is “inactive”. This compound also displayed a concentration for half-maximal inhibition (IC50) in assay [1] of 0.337 µM. For the compound `COC(=O)/C=C/c1ccc(OC(=O)CCN(C(=O)c2ccc3c(c2)nc(CNc2ccc(/C(N)=N\C(=O)OC(C)(C)C)cc2)n3C)c2ccccn2)c(OC)c1`, in assay [1], the IC50 was 0.607 µM. The same measure, in the same setting: for `CCOC(=O)/N=C(/N)c1ccc(NCc2nc3cc(C(=O)N(CCC(=O)Oc4ccc(/C=C/C(=O)OC)cc4OC)c4ccccn4)ccc3n2C)cc1` the value was 0.453 µM.

`COC(=O)/C=C/c1ccc(OC(=O)CCN(C(=O)c2ccc3c(c2)nc(CNc2ccc(/C(N)=N\C(=O)OCc4ccccc4)cc2)n3C)c2ccccn2)c(OC)c1` gave an IC50 in assay [1] of 0.687 µM. Take `CCCCCCOC(=O)/N=C(/N)c1ccc(NCc2nc3cc(C(=O)N(CCC(=O)Oc4ccc(/C=C/C(=O)OC)cc4OC)c4ccccn4)ccc3n2C)cc1`: in assay [2], the 50% effective dose (ED50) turned out to be 3.7 µmol/kg. Besides, the IC50 in assay [4] is 5800 µM; in assay [1] it was 0.29 µM. `COC(=O)/C=C/c1ccc(OC(=O)CCN(C(=O)c2ccc3c(c2)nc(CNc2ccc(/C(N)=N\C(=O)OC)cc2)n3C)c2ccccn2)c(OC)c1` had a half-inhibitory concentration (IC50) in assay [1] of 0.841 µM.

`COc1cc(/C=C/C(=O)O)ccc1O` [FERULATE] registered an IC50 in assay [4] of 2700 µM.
